Published values gathered from unrelated publications.
Target: Focal adhesion kinase 1 (PTK2, Homo sapiens, UniProt Q05397)

O=C(NS(=O)(=O)c1ccc(NCC2CCOCC2)c([N+](=O)[O-])c1)c1ccc(N2CCN(Cc3ccc(C(F)(F)F)cc3-c3ccc(Cl)cc3)CC2)cc1Oc1cnc2[nH]ccc2c1  remaining binding (cell-free assay, competition with immobilised ligand; 1 µM): 100%
COc1cnc(Nc2cccc(S(N)(=O)=O)c2)nc1N1CCN(c2ccccc2)CC1  remaining binding (binding, competition with immobilised ligand; 1 µM): 100%
Cc1cnc(Nc2ccc(C(=O)N3CCC(N4CCCC4)CC3)cc2)nc1-c1cc2ccccc2s1  remaining binding (binding, competition with immobilised ligand; 1 µM): 100%
Cc1c(C(=O)O)cc(-c2ccc(C3CCNCC3)cc2)c2ccc(-c3ccc(C(F)(F)F)cc3)cc12  remaining binding (binding, competition with immobilised ligand; 1 µM): 100%
O=C(Nc1c[nH]nc1C(=O)NC1CCNCC1)c1cc(F)cc(F)c1  remaining binding (binding, competition with immobilised ligand; 1 µM): 91%
CN(CCCC(F)(F)F)c1nccc(-c2cnn3ncccc23)n1  remaining binding (binding; 1 µM): 100%
C[C@@H]1CN(c2ccc3ncc(-c4ccc5[nH]nc(C6CC6)c5c4)n3n2)C[C@H](C)O1  remaining binding (binding, competition with immobilised ligand; 0.5 µM): 100%
O=C(N[C@H]1CCCCC/C=C\C2C[C@@]2(C(=O)O)NC(=O)[C@@H]2C[C@@H](Oc3ccncc3)CN2C1=O)OC1CCCC1 (stereo partly shown)  remaining binding (binding, competition with immobilised ligand; 1 µM): 97%
O=C(NCCCN1CCOCC1)c1ccc(Nc2ncc(Cl)c(-c3ccc(Cl)s3)n2)cc1  remaining binding (binding, competition with immobilised ligand; 1 µM): 8.1%
COc1ncc2cc3ccccc3nc2c1C#N  remaining binding (cell-free assay, competition with immobilised ligand; 5 µM): 100%
N[C@H]1CCN(c2nccc(-c3cnn4ncccc34)n2)C1  remaining binding (binding; 1 µM): 100%
C[C@@H](c1ccc(-n2cnc3c(N)ncnc32)cc1)N1CCc2nn(C)c(Cc3ccccc3)c2C1=O  remaining binding (binding, competition with immobilised ligand; 0.1 µM): 87%
CCOCCn1cc(C(=O)Nc2ccc(-n3nc(-c4cccnc4)cc3C(F)(F)F)cn2)ccc1=O  remaining binding (cell-free assay, competition with immobilised ligand; 1 µM): 100%
C=CC(=O)N1CCC(C(=O)NCC(=O)N2CCN(c3nc(-c4cnc(N)nc4C(F)F)nc(N4CCOCC4)n3)CC2)CC1  remaining binding (binding, competition with immobilised ligand; 1 µM): 100%
CN(C)c1nccc(-c2cnc3ncccn23)n1  remaining binding (binding; 1 µM): 100%
O=C(NCc1ncc(C(F)(F)F)cc1Cl)c1ccc2c(c1)C1(CCS(=O)(=O)CC1)[C@@H](C1CC1)N2S(=O)(=O)c1ccc(F)cc1  remaining binding (cell-free assay, competition with immobilised ligand; 1 µM): 95%
CN(C)c1nccc(-c2cnn3ncccc23)n1  remaining binding (binding; 1 µM): 79%
O=C(c1ccc(Nc2nccc(-c3cc4ccccc4s3)n2)cc1)N1CCC(N2CCCC2)CC1  remaining binding (binding, competition with immobilised ligand; 1 µM): 81%
CNC(=O)Nc1ccc2c(c1)[C@@]1(CC2)OC(=O)N(CC(=O)N(Cc2ccc(F)cc2)[C@@H](C)C(F)(F)F)C1=O  remaining binding (cell-free assay, competition with immobilised ligand; 1 µM): 100%
COc1cnc(Nc2cccc(S(N)(=O)=O)c2)nc1N1CCN(c2ccccc2)C(=O)C1  remaining binding (binding, competition with immobilised ligand; 1 µM): 99%
O=C1CCc2cc(Nc3cc(OC4CCOCC4)c([N+](=O)[O-])cc3Cl)ccc2N1  remaining binding (cell-free assay, competition with immobilised ligand; 1 µM): 100%
C[C@@H]1CCN(c2nccc(-c3cnn4ncccc34)n2)C1  remaining binding (binding; 1 µM): 100%
